# Test results taken from ChEMBL document CHEMBL4014309, “Development of an Acrylate Derivative Targeting the NLRP3 Inflammasome for the Treatment of Inflammatory Bowel Disease” (J Med Chem, 2017).
# The source made the active and inactive calls. The calls are words filed in the database; no cut-off is given here.
# Assays:
# [1] = Stability of the compound in simulated intestinal fluid at 1.56 mg as suspension in olive oil and pH 7 after 2 hrs by UHPLC-MS analysis
# Procedure, shortened: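 1.56 mg suspended in 100 µL olive oil, mixed with 100 µL SGF (pH 2, pepsin 3.2 mg/mL) for 2 h at 37 °C with shaking. Then 200 µL SIF (pH 7, pancreatin 2 mg/mL) was added for a further 2 h. Dedicated samples at 0, 30, 60 and 120 min were extracted with acetonitrile and analysed by UHPLC-MS. ≥3 repeats.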
# [2] = Cysteamine reactivity in PBS assessed as free compound level at pH 7.4 measured after 60 mins by DTNB reagent based RP-UHPLC analysis
# Procedure, shortened: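 The compound was reacted with excess cysteamine in pH 7.4 phosphate buffer with CH3CN cosolvent at 37 °C. Remaining compound was followed by UHPLC over 4 h, sampled at 30 min, 60 min and 4 h, and expressed as percent of starting concentration.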
# [3] = molecular target: NACHT, LRR and PYD domains-containing protein 3 (Mus musculus) (UniProt Q8R4B8); experiment: Inhibition of NLRP3 inflammasome in LPS-primed C57BL/6 mouse bone marrow derived macrophages assessed as reduction in ATP-induced caspase-1 activation at 10 to 100 uM preincubated for 1 hr followed by stimulation with ATP measured after 30 mins by Western blot analysis
# NACHT, LRR and PYD domains-containing protein 3 (Mus musculus), sequence (Q8R4B8 whole entry, the tested form may be a part): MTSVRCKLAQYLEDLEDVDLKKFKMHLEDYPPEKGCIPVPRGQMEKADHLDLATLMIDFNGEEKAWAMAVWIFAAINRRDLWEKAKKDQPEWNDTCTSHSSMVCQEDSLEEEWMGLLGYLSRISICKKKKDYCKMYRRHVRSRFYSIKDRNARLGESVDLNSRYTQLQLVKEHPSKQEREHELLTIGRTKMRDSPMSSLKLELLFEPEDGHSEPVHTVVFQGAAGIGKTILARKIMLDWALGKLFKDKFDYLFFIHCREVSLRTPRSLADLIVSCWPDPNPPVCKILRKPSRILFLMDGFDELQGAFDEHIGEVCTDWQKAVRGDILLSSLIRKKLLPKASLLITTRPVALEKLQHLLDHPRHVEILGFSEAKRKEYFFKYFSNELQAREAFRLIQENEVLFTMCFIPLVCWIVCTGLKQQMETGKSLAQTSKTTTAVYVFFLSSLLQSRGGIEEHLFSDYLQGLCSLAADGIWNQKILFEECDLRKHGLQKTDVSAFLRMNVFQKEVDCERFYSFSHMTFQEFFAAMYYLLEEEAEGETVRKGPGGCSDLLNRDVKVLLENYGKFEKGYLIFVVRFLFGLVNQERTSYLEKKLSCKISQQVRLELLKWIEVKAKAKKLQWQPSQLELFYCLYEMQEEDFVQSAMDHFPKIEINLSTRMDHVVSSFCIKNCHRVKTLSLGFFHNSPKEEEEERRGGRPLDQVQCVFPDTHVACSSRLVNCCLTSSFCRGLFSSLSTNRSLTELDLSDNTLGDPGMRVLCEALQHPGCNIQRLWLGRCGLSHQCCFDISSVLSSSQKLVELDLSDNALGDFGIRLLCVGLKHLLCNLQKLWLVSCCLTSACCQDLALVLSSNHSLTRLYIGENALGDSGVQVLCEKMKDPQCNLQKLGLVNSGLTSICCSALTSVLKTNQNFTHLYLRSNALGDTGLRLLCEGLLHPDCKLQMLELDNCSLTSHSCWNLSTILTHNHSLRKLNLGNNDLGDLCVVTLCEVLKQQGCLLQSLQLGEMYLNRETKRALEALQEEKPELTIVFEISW
# [4] = molecular target: NACHT, LRR and PYD domains-containing protein 3 (Mus musculus) (UniProt Q8R4B8); experiment: Inhibition of NLRP3 inflammasome in LPS-primed C57BL/6 mouse bone marrow derived macrophages assessed as reduction in nigericin-induced pyroptosis at 10 to 100 uM preincubated for 1 hr followed by stimulation with ATP measured after 30 mins by LDH release assay
# Procedure, shortened: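 Bone marrow macrophages from C57BL/6 mice, differentiated with 20% L-cell medium, primed with LPS (1 µg/mL, 3 h). Test agent or vehicle was added for 1 h, then ATP (5 mM, 30 min) or nigericin (10 µM, 30 min). IL-1β in the medium was measured by ELISA. LDH in the medium was measured colorimetrically as % of total cellular LDH.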
# Rattus norvegicus = experiment: Anti-inflammatory activity in DNBS-induced Sprague-Dawley rat colitis model assessed as DNBS-induced TNFalpha levels in colon at 50 mg/kg/day, ig for 6 days simulatneously with 6 days of DNBS-challenge by ELISA (reference value: 5.9 +/- 0.6 pg/mg); assay type: functional
# Caspase-1 (Homo sapiens) = molecular target: T1, Caspase-1 (Homo sapiens) (UniProt P29466); experiment: Inhibition of recombinant human caspase-1 at 10 to 100 uM using z-YVAD-AFC as substrate measured every 10 mins for 3 hrs by fluorescence analysis
# T1 sequence (whole entry): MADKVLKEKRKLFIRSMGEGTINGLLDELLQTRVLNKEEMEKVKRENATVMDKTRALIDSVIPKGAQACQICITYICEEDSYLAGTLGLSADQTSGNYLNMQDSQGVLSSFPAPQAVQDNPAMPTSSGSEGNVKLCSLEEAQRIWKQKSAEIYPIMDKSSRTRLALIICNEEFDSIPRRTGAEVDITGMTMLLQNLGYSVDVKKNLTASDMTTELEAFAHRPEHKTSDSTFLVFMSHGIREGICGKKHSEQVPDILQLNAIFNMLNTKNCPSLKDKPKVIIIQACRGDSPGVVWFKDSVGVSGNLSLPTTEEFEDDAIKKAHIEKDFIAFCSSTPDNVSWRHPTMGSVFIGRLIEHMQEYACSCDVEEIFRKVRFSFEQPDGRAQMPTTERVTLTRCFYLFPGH
smiles,measurement,setting,value
C=C(Cc1ccccc1Cl)C(=O)OCC,Stability,[1],> 99.5%
same,Stability,[2],83.3%
same,inhibition,[3],Active
same,inhibition,[4],Active
same,Activity,Rattus norvegicus,2.7 pg/mg
same,inhibition,Caspase-1 (Homo sapiens),inactive
